# Screening data (PubChem)
# Only some compounds are listed: those with a hit (about 1.9% of all), similar ones and a draw of the others.
# RanGTP-Imp inh: disruptors of Ran-importin-beta complex formation – biochemical, FRET, CFP-Ran, YFP-importin-beta, homogeneous, primary screen; cell-free CFP-Ran/YFP-importin-beta FRET ratio; inhibition, % (test concentration not listed); 1.1% of 300,000 active;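 active = more than half of the replicate wells show a fall in the fluorescence ratio signal beyond about 16%, limit read from the data, passing the limit was not always enough; inconclusive = exactly half of the replicate wells pass the set limit; inactive = fewer than half of replicates pass the limit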;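 note: 0% = DMSO wells and 100% = Ran loaded with GDP instead of GTP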
# Runt-SMMHC FRET: Runt domain-CBFb-SMMHC interaction inhibition; 0.74% of 220,000 active; inhibition, % at 20 µM; Cerulean-Runt/Venus-CBFb-SMMHC FRET ratio 530/480, 1 h; Q01196+Q13951;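 active = mean inhibition across duplicate retests at 20 µM reaching about 50%, limit read from the data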;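 note: 0% = DMSO wells and 100% = wells with excess untagged CBFb-SMMHC; inhibitors lower the FRET ratio by blocking Runt binding to CBFb-SMMHC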
# Target sequence (Q01196 whole entry, looked up, the tested form may be a part): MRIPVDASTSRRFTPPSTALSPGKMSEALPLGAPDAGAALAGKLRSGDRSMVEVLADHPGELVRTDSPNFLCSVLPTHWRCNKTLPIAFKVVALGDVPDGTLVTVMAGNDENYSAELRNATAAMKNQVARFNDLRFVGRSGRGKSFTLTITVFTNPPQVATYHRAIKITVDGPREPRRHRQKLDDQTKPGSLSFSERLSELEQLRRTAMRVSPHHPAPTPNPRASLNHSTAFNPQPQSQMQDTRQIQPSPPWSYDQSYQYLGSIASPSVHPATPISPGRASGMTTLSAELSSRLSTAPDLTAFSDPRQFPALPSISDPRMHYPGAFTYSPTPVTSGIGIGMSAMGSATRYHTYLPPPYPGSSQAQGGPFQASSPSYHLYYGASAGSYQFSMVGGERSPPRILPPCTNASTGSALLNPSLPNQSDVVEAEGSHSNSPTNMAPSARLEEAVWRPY
# Target sequence (Q13951 whole entry, looked up, the tested form may be a part): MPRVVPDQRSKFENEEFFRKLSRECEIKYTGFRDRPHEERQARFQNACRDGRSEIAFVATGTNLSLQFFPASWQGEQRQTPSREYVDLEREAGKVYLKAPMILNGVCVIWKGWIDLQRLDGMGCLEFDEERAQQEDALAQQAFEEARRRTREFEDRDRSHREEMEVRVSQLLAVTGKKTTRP
# Runt-CBFb FRET: blocks binding of human RUNX1 Runt domain to CBFb; 0.46% of 220,000 active; AID 1496; Cerulean-Runt/Venus-CBFb FRET ratio 530/480, 1 h; Q01196+Q13951; inhibition, % at 20 µM;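 active = inhibition over about 50% at 20 µM in the single-dose screen, limit read from the data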;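 note: 0% = DMSO wells and 100% = excess unlabeled CBFb competitor control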
#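 Doses: 20 µM compound in 1% DMSO | Material: Cerulean-labeled Runt domain protein | Amount: Each fluorescent fusion protein 100 nM | Schedule: Two 1 h room-temperature incubations shielded from light | Measured by: FRET fluorescence | Evaluation: Loss of energy transfer signal | Controls: Unlabeled CBFb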
# Hck-Nef inh: human Hck-Nef kinase inhibition; Recombinant Hck-YEEI plus Nef, Z-Lyte FRET kinase assay; 0.68% of 220,000 active; inhibition, % at 20 µM;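 active = Hck-Nef kinase inhibition above about 50%, limit read from the data; inactive = inhibition below that limit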;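 note: 0% = DMSO with Hck plus Nef and 100% = Hck alone without Nef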
# TbHK1 inh: blocks Trypanosoma brucei hexokinase 1 activity | 0.11% of 220,000 active | AID 1430 | inhibition, % at 10 µM | recombinant TbHK1, G6PDH-coupled NADH A340;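 active = inhibition of 50% or more in the single-dose primary screen; inactive = inhibition below 50%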
# Active calls of the source: *; ? = inconclusive; / = no result shown; + = active, no number.
SMILES,RanGTP-Imp inh,Runt-SMMHC FRET,Runt-CBFb FRET,Hck-Nef inh,TbHK1 inh
CCOc1ccc(CC(=O)Nc2ccc(-c3ccc4nnc(C)n4n3)cc2)cc1,0.9,-2.4,1.7,-23.2,-8.6
CCNS(=O)(=O)c1ccc(CCC(=O)Nc2ccc3c(c2)OCCO3)cc1,6.9,/,/,/,/
CCCCN(CC)Cc1c(O)ccc2c3c(c(=O)oc12)CCC3,-3.0,73.2*,36.8,+,-29.9
CCOC(=O)c1cc2c(=O)n3ccccc3nc2n(CCCOC)c1=NC(=O)C(C)(C)C,0.1,-20.7,55.9*,159.0*,-10.4
CCN1CCN(c2nc3ccccc3nc2C(C#N)C(=O)OC2CCCCC2)CC1 (stereo not drawn),/,38.0,17.6,0.3,0.3
CCN(CC)c1ccc(/C=C(\C#N)C(N)=O)cc1,/,63.0*,29.4,19.7,-4.5
CCN(CC)C(CNS(=O)(=O)c1ccc(Cl)cc1)c1ccccc1 (stereo not drawn),/,1.8,-1.0,9.2,-2.2
C=CCNc1oc(/C=C/c2ccccc2)nc1C#N,0.8,30.0,10.0,29.7,-33.1
CC#CC(=O)N1CCC(CCC(=O)N(C)Cc2ccccc2)CC1,2.4,/,/,/,/
CCCC[n+]1c2ccccc2cc2ccccc21,150.5*,/,/,/,/
O=C(N/N=C/C(Cl)=C/c1ccc([N+](=O)[O-])cc1)C(=O)Nc1ccc(C(=O)O)cc1,5.7,0.8,2.1,75.5*,-68.9
CCOC(=O)C1=C(C)NC2=C(C(=O)CC(C)(C)C2)C1c1ccc(N(C)C)cc1 (stereo not drawn),0.8,16.4,3.8,4.7,-14.7
COc1ccccc1NC(=O)c1cc2cc(Br)ccc2cc1O,0.0,-96.6,-29.0,-4.5,10.5
COc1ccc(Cn2c(/C=C/c3ccccc3)nc3ccccc32)cc1,28.2*,-4.1,-0.5,3.2,-11.5
CCOc1ccc(S(=O)(=O)N2CCN(C(=O)c3ccncc3)CC2)cc1,1.3,/,/,/,/
CCCCOc1ccc(C(=O)NCCOc2cccc(OC)c2)cc1,0.5,/,/,/,/
Cc1ccc2nc(/C(C#N)=C/c3ccc(O)c(O)c3)[nH]c2c1,28.4*,/,/,/,/
COc1ccc(C#Cc2ccc3c(c2)c(=O)c2ccccc2n3C)cc1,84.5*,/,/,/,/
CSc1ccc(/C=C(/NC(=O)c2ccccc2)C(=O)NCCN2CCOCC2)cc1,7.0,/,/,/,/
Cc1ccc2nc(NCCC(=O)O)nc(-c3ccccc3)c2c1,3.3,89.6*,47.9,19.5,-0.9
Cc1ccc(S(=O)(=O)C(C#N)c2nc3ccccc3nc2N2CCN(C)CC2)cc1 (stereo not drawn),64.2*,78.7*,56.7*,-2.7,-10.1
COc1cc(-c2cc3nc4ccccc4n3c(N)c2C#N)cc(OC)c1OC,24.9*,15.4,7.2,49.9,-33.4
Cc1ccc(CNC(=O)C(=O)NCC2CCCN2S(=O)(=O)c2cc(C)ccc2C)cc1 (stereo not drawn),-0.6,/,/,/,/
Cc1ccc(NC(=O)C2CC2c2ccccc2)c([N+](=O)[O-])c1 (stereo not drawn),-4.1,/,/,/,/
Cc1cc(=O)[nH]c(/N=C(\N)Nc2ccc(SC(F)F)cc2)n1,4.0,1.2,0.2,19.7,-4.9
SMILES,RanGTP-Imp inh,Runt-SMMHC FRET,Runt-CBFb FRET,Hck-Nef inh,TbHK1 inh
N#CC1=C(N)SC(N)=C(C#N)C1c1c(Cl)cccc1Cl,9.9,43.3,15.4,14.0,22.6
O=C(O)c1c2c(nc3ccccc13)/C(=C/c1ccc(O)cc1)CC2,-9.9,86.3*,20.3,-18.7,-2.6
CCOC(=O)c1cc2c(=O)n3ccccc3nc2n(Cc2ccco2)c1=NC(=O)c1cccnc1,2.7,46.5,52.0*,11.8,-19.0
CCCN1CCc2c(sc(NC(=O)c3ccc(S(=O)(=O)N4CCN(C(=O)OCC)CC4)cc3)c2C(N)=O)C1,96.5*,/,/,/,/
O=C(NCCC(=O)N1CCN(C(=O)c2ccco2)CC1)c1ccc(Br)cc1,-0.5,/,/,/,/
CCN1C(=O)N(S(=O)(=O)C(F)(F)F)[C@@H](c2ccccc2)C(C(=O)OC)=C1C,34.8*,-0.4,0.5,26.2,-14.9
COCCCn1c(=NC(=O)c2ccc3c(c2)OCO3)c(C#N)cc2c(=O)n3cccc(C)c3nc21,/,154.9*,126.9*,/,/
O=C(O)CC1S/C(=N/N=C/c2ccc(-c3ccc(Cl)cc3[N+](=O)[O-])o2)NC1=O (stereo not drawn),1.4,13.5,27.1,1.2,-35.4
Cc1cc(C(F)(F)F)c(C#N)c(SCC(=O)Nc2nc3ccccc3s2)n1,-23.5,5.5,-5.3,-2.8,2.2
Cc1ccc(S(=O)(=O)Oc2ccc(C3C4=C(CCCC4=O)OC4=C3C(=O)CCC4)cc2)cc1,1.4,-5.5,/,2.0,5.3
